# Test results: ChEMBL document CHEMBL3875159, “High-affinity small molecular blockers of mixed lineage leukemia 1 (MLL1)-WDR5 interaction inhibit MLL1 complex H3K4 methyltransferase activity” (Eur J Med Chem, 2016)
# The source made the active and inactive calls. The calls are words filed in the database; no cut-off is given here.
# What was measured:
# [1] = Antiproliferative activity against human MV4-11 cells harboring MLL-AF4 fusion protein after 72 hrs by CCK8 assay; format: functional, cell-based; conditions: MV4-11, 72 h
# [2] = target: T1, WD repeat-containing protein 5 (Homo sapiens, UniProt P61964); assay: Inhibition of 10mer-Thr-FAM probe binding to human WDR5 after 2 hrs by fluorescence polarization assay
# MV4-11 [3] = assay: Induction of apoptosis in human MV4-11 cells harboring MLL-AF4 fusion protein assessed as necrotic cells at 2.5 uM after 72 hrs by Annexin-V/propidium iodide staining based flow cytometry (reference value: 0.15%); format: functional
# [4] = target: T2, Histone-lysine N-methyltransferase 2A/WDR5 (Homo sapiens) (UniProt P61964+Q03164); assay: Inhibition of MLL1-WDR5 protein-protein interaction in human MV4-11 cells harboring MLL-AF4 fusion protein assessed as inhibition of Hoxa9 gene expression at 10 uM after 7 days by RT-PCR method relative to control; format: cell-based
# Procedure, shortened: (§1)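 MV4-11 cells were treated with DMSO or 0.625, 1.25, 2.5 or 10 μM compound for 7 days. Hoxa9 and Meis-1 expression was measured by RT-PCR against DMSO control. Significance was tested versus the nontreated blank control.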
# [5] = target: T2, Histone-lysine N-methyltransferase 2A/WDR5 (Homo sapiens); assay: Inhibition of MLL1-WDR5 protein-protein interaction in human MV4-11 cells harboring MLL-AF4 fusion protein assessed as inhibition of Meis-1 gene expression at 2.5 uM after 7 days by RT-PCR method relative to control; format: cell-based
# Procedure, shortened: (§2)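 MV4-11 cells treated for 7 days at 0.625, 1.25, 2.5 and 10 μM, with a DMSO control. Hoxa9 and Meis-1 expression was measured by RT-PCR and compared with the untreated blank control group (*p < 0.05, **p < 0.01).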
# MV4-11 [6] = assay: Induction of apoptosis in human MV4-11 cells harboring MLL-AF4 fusion protein assessed as necrotic cells at 5 uM after 72 hrs by Annexin-V/propidium iodide staining based flow cytometry (reference value: 0.15%); format: functional
# [7] = target: T1, WD repeat-containing protein 5; assay: Binding affinity to human WDR5 by isothermal titration calorimetry
# [8] = target: T2, Histone-lysine N-methyltransferase 2A/WDR5 (Homo sapiens); assay: Inhibition of MLL1-WDR5 protein-protein interaction in human MV4-11 cells harboring MLL-AF4 fusion protein assessed as inhibition of Hoxa9 gene expression at 2.5 uM after 7 days by RT-PCR method relative to control; format: cell-based; procedure, shortened: as §2
# MV4-11 [9] = assay: Induction of apoptosis in human MV4-11 cells harboring MLL-AF4 fusion protein assessed as early apoptotic cells at 10 uM after 72 hrs by Annexin-V/propidium iodide staining based flow cytometry (reference value: 4.45%); format: functional
# MV4-11 [10] = assay: Induction of apoptosis in human MV4-11 cells harboring MLL-AF4 fusion protein assessed as late apoptotic cells at 10 uM after 72 hrs by Annexin-V/propidium iodide staining based flow cytometry (reference value: 21.6%); format: functional
# [11] = target: T2, Histone-lysine N-methyltransferase 2A/WDR5 (Homo sapiens); assay: Inhibition of MLL1-WDR5 protein-protein interaction in human MV4-11 cells harboring MLL-AF4 fusion protein assessed as inhibition of Hoxa9 gene expression after 7 days by RT-PCR method; format: cell-based; procedure, shortened: as §1
# MV4-11 [12] = assay: Induction of apoptosis in human MV4-11 cells harboring MLL-AF4 fusion protein assessed as late apoptotic cells at 2.5 uM after 72 hrs by Annexin-V/propidium iodide staining based flow cytometry (reference value: 21.6%); format: functional
# MV4-11 [13] = assay: Induction of apoptosis in human MV4-11 cells harboring MLL-AF4 fusion protein assessed as viable cells at 2.5 uM after 72 hrs by Annexin-V/propidium iodide staining based flow cytometry (reference value: 73.8%); format: functional; conditions: MV4-11, 72 h, read-out: Activity
# MV4-11 [14] = assay: Induction of apoptosis in human MV4-11 cells harboring MLL-AF4 fusion protein assessed as early apoptotic cells at 2.5 uM after 72 hrs by Annexin-V/propidium iodide staining based flow cytometry (reference value: 4.45%); format: functional
# [15] = target: T2, Histone-lysine N-methyltransferase 2A/WDR5 (Homo sapiens); assay: Inhibition of MLL1-WDR5 protein-protein interaction in human MV4-11 cells harboring MLL-AF4 fusion protein assessed as inhibition of MLL1 histone methyltransferase activity by measuring reduction in H3K4me1 level at 5 uM after 7 days by Western blot method; format: cell-based
# Procedure, shortened: (§3)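 MV4-11 cells were exposed to a range of concentrations for 7 days. H3K4me1 and H3K4me2 were detected by western blotting with β-actin as loading control.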
# MV4-11 [16] = assay: Induction of apoptosis in human MV4-11 cells harboring MLL-AF4 fusion protein assessed as early apoptotic cells at 5 uM after 72 hrs by Annexin-V/propidium iodide staining based flow cytometry (reference value: 4.45%); format: functional
# [17] = target: MLL1/ASH2L/RBBP5/WDR5 complex (Homo sapiens, UniProt P61964+Q03164+Q15291+Q9UBL3); assay: Inhibition of recombinant MLL1/ASH2L/RBBP5/WDR5 complex histone methyltransferase activity (unknown origin) by AlphaScreen assay; format: protein-complex assay
# [18] = target: T2, Histone-lysine N-methyltransferase 2A/WDR5 (Homo sapiens); assay: Inhibition of MLL1-WDR5 protein-protein interaction in human MV4-11 cells harboring MLL-AF4 fusion protein assessed as inhibition of Meis-1 gene expression after 7 days by RT-PCR method; format: cell-based; procedure, shortened: as §1
# MV4-11 [19] = assay: Induction of apoptosis in human MV4-11 cells harboring MLL-AF4 fusion protein assessed as late apoptotic cells at 5 uM after 72 hrs by Annexin-V/propidium iodide staining based flow cytometry (reference value: 21.6%); format: functional
# MV4-11 [20] = assay: Induction of apoptosis in human MV4-11 cells harboring MLL-AF4 fusion protein assessed as viable cells at 10 uM after 72 hrs by Annexin-V/propidium iodide staining based flow cytometry (reference value: 73.8%); format: functional; conditions: MV4-11, 72 h, read-out: Activity
# MV4-11 [21] = assay: Induction of apoptosis in human MV4-11 cells harboring MLL-AF4 fusion protein after 72 hrs by Annexin-V/propidium iodide staining based flow cytometry; format: functional, cell-based
# MV4-11 [22] = assay: Induction of apoptosis in human MV4-11 cells harboring MLL-AF4 fusion protein assessed as necrotic cells at 10 uM after 72 hrs by Annexin-V/propidium iodide staining based flow cytometry (reference value: 0.15%); format: functional
# [23] = target: T2, Histone-lysine N-methyltransferase 2A/WDR5 (Homo sapiens); assay: Inhibition of MLL1-WDR5 protein-protein interaction in human MV4-11 cells harboring MLL-AF4 fusion protein assessed as inhibition of MLL1 histone methyltransferase activity by measuring reduction in H3K4me2 level after 7 days by Western blot method; format: cell-based; procedure, shortened: as §3
# [24] = target: T2, Histone-lysine N-methyltransferase 2A/WDR5 (Homo sapiens); assay: Inhibition of MLL1-WDR5 protein-protein interaction in human MV4-11 cells harboring MLL-AF4 fusion protein assessed as inhibition of Meis-1 gene expression at 10 uM after 7 days by RT-PCR method relative to control; format: cell-based; procedure, shortened: as §1
# MV4-11 [25] = assay: Induction of apoptosis in human MV4-11 cells harboring MLL-AF4 fusion protein assessed as viable cells at 5 uM after 72 hrs by Annexin-V/propidium iodide staining based flow cytometry (reference value: 73.8%); format: functional; conditions: MV4-11, 72 h, read-out: Activity
# [26] = Antiproliferative activity against human MV4-11 cells harboring MLL-AF4 fusion protein by CellTiter-Glo assay; format: functional, cell-based
# Procedure, shortened: (§4)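 Proliferation assay in leukaemia cell lines with or without an MLL fusion. MV4-11 (MLL-AF4) gives an IC50 from concentration–response. K562 carries no MLL fusion protein; compounds are tested at a single 35 μM, reported as % remaining growth activity (IC50 where determined).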
# [27] = Growth inhibition of human K562 cells after 7 days by MTS assay; format: functional, cell-based; conditions: K562, 168 h; procedure, shortened: as §4
smiles,measurement,setting,value
CCC(=O)Nc1ccc(-c2ccc(N3CCN(C)CC3)c(NC(=O)c3cc(N)c(F)c(C)c3Cl)c2)cc1,IC50,[1],6.5 µM
same,IC50,[2],0.0815 µM
COc1ccc(N2CCN(c3ccc([N+](=O)[O-])cc3NC(=O)c3ccc(F)c(C)c3Cl)CC2)cc1,IC50,[2],> 20 µM
Cc1c(F)c(N)cc(C(=O)Nc2cc(-c3ccc(N)cc3)ccc2N2CCN(C)CC2)c1Cl,Activity,MV4-11 [3],0.05%
same,inhibition,[4],80%
same,IC50,[1],17.7 µM
same,inhibition,[5],50%
same,Activity,MV4-11 [6],0%
same,Kd,[7],0.202 µM
same,inhibition,[8],50%
same,Activity,MV4-11 [9],13.8%
same,Activity,MV4-11 [10],49.75%
same,inhibition,[11],Dose-dependent effect
same,Activity,MV4-11 [12],23.55%
same,viability at 2.5 µM,MV4-11 [13],70.9%
same,Activity,MV4-11 [14],5.5%
same,inhibition,[15],Active
same,Activity,MV4-11 [16],7.95%
same,IC50,[17],1.65 µM
same,inhibition,[18],Dose-dependent effect
same,Activity,MV4-11 [19],33.55%
same,viability at 10 µM,MV4-11 [20],36.3%
same,Activity,MV4-11 [21],Dose-dependent effect
same,Activity,MV4-11 [22],0.15%
same,inhibition,[23],Dose-dependent effect
same,inhibition,[24],80%
same,viability at 5 µM,MV4-11 [25],58.5%
CN1CCN(c2ccc(-c3ccc(N)cc3)cc2NC(=O)c2ccc(F)c(N)c2)CC1,IC50,[2],13.6 µM
Cc1c(F)c(N)cc(C(=O)Nc2cc(-c3ccc(NC(=O)CN)cc3)ccc2N2CCN(C)CC2)c1Cl,IC50,[1],13.2 µM
same,IC50,[2],0.0625 µM
Cc1c(F)c(N)cc(C(=O)Nc2cc(-c3ccncc3)ccc2N2CCN(C)CC2)c1Cl,IC50,[2],0.0182 µM
CN1CCN(c2ccc(-c3ccc([N+](=O)[O-])cc3)cc2NC(=O)c2ccc(F)c([N+](=O)[O-])c2)CC1,IC50,[2],1.09 µM
Cc1c(F)ccc(C(=O)Nc2cc([N+](=O)[O-])ccc2NCCCn2ccnc2)c1Cl,IC50,[2],> 20 µM
Cc1c(F)c(N)cc(C(=O)Nc2cc(-c3ccc(NC(=O)C4CCNCC4)cc3)ccc2N2CCN(C)CC2)c1Cl,IC50,[1],9.2 µM
same,Kd,[7],0.0075 µM
same,IC50,[17],0.3 µM
Cc1c(F)c(N)cc(C(=O)Nc2cc(-c3ccc(NC(=O)c4ccccc4)cc3)ccc2N2CCN(C)CC2)c1Cl,IC50,[1],5.4 µM
same,IC50,[2],0.422 µM
Cc1c(F)ccc(C(=O)Nc2cc([N+](=O)[O-])ccc2N2CCN(Cc3ccccc3)CC2)c1Cl,IC50,[2],> 20 µM
Cc1c(F)ccc(C(=O)Nc2cc([N+](=O)[O-])ccc2N2CCN(c3ccc(F)cc3)CC2)c1Cl,IC50,[2],> 20 µM
Cc1c(F)c(N)cc(C(=O)Nc2cc(-c3ccc(NC(=O)C4CC4)cc3)ccc2N2CCN(C)CC2)c1Cl,IC50,[1],4.8 µM
same,IC50,[2],0.0758 µM
Cc1c(F)c(N)cc(C(=O)Nc2cc(-c3ccc(NC(=O)C(C)NC(=O)OC(C)(C)C)cc3)ccc2N2CCN(C)CC2)c1Cl (stereo unspecified),IC50,[1],4.3 µM
same,IC50,[2],0.0779 µM
Cc1c(F)ccc(C(=O)Nc2cc([N+](=O)[O-])ccc2N2CCN(c3ccccn3)CC2)c1Cl,IC50,[2],> 20 µM
Cc1c(F)ccc(C(=O)Nc2cc([N+](=O)[O-])ccc2NCCN)c1Cl,IC50,[2],> 20 µM
CCC(CC)(NC(=O)C(C)C)C(=O)N[C@@H](CCCNC(=N)N)C(=O)NC1(C(=O)NC(c2ccc(F)cc2)c2ccc(F)cc2)CCCC1,IC50,[26],25 µM
same,IC50,[27],37.8 µM
Cc1c(F)c(N)cc(C(=O)Nc2cc(-c3ccc(NC(=O)C(C)N)cc3)ccc2N2CCN(C)CC2)c1Cl (stereo unspecified),IC50,[1],11.1 µM
same,IC50,[2],0.015 µM
CN1CCN(c2ccc(-c3ccncc3)cc2NC(=O)c2ccc(F)c(N)c2)CC1,IC50,[2],5.8 µM
